Measured values reported in ChEMBL document CHEMBL1132302, “Identification of pharmacokinetically stable 3, 10-dibromo-8-chlorobenzocycloheptapyridine farnesyl protein transferase inhibitors with potent enzyme and cellular activities” (J Med Chem, 1999).

Columns and labels:
[1] = molecular target: T1, Protein farnesyltransferase (Homo sapiens, UniProt P49354+P49356); test: Effect on Ras processing in Cos-1 monkey kidney cells expressing either H-Ras-Val 12-CVLS or H-Ras-Val12.; assay type: functional, cell-based, Cercopithecidae
How it was run: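 Ras processing was tested in Cos-1 monkey kidney cells transiently expressing H-Ras-Val12-CVLS or H-Ras-Val12. IC50 values are single-point determinations.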

[2] = molecular target: T1, Protein farnesyltransferase; test: Inhibitory activity against Hras Farnesyltransferase (FPT).; assay type: protein-complex assay
NIH-3T3 (Mus musculus) = test: inhibition of tumor colony formation in soft agar
[3] = (§1) Area under curve was determined using 20%aqueous hydroxypropyl-beta-cyclodextrin (HPbetaCD) as vehicle. Compound was administered intravenously to nude mice at a dose of 25 mg/kg; assay type: organism-based; set-up: dose 25 mg/kg
How it was run: (§2)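 Nude mice were dosed at 25 mpk, intravenously or orally as the line states, in 20% aqueous hydroxypropyl-β-cyclodextrin or 0.4% aqueous methyl cellulose. Serum was sampled over 24 h. Each time point came from sera of different animals.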

[4] = (§3) Area under curve was determined using 20%aqueous hydroxypropyl-beta-cyclodextrin (HPbetaCD) as vehicle. Compound was administered orally to nude mice at a dose of 25 mg/kg; assay type: organism-based; set-up: dose 25 mg/kg; how it was run: as §2
Mus musculus = test: (§4) Bioavailability in mouse (nude) using 20% aqueous hydroxypropyl-beta-cyclodextrin (HPbetaCD) as vehicle 25 mg/kg; assay type: organism-based
[5] = Maximum concentration (Cmax) using 20%aqueous hydroxypropyl-beta-cyclodextrin (HPbetaCD) as vehicle. compound was administered intravenously to nude mice at a dose of 25 mg/kg; assay type: ADME, organism-based; set-up: dose 25 mg/kg, route intravenous; settings: mouse, in vivo, iv; how it was run: as §2
[6] = Maximum concentration (Cmax) using 20%aqueous hydroxypropyl-beta-cyclodextrin (HPbetaCD) as vehicle. compound was administered orally to nude mice at a dose of 25 mg/kg; assay type: ADME, organism-based; set-up: dose 25 mg/kg, route oral; settings: mouse, in vivo, po; how it was run: as §2
[7] = (§5) Half life was administered by using 20%aqueous hydroxypropyl-beta-cyclodextrin (HPbetaCD) as vehicle to nude mice at a dose of 25mpk,; assay type: organism-based
[8] = as §4; assay type: ADME, organism-based; settings: nude, in vivo
[9] = Maximum concentration (Cmax) using 0.4% Methyl cellulose (MC) as vehicle. compound was administered orally to nude mice at a dose of 25 mg/kg; assay type: ADME, organism-based; set-up: dose 25 mg/kg, route oral; settings: mouse, in vivo, po; how it was run: as §2
[10] = Area under curve was determined using 0.4% Methyl cellulose (MC) as vehicle. Compound was administered orally to nude mice at a dose of 25 mg/kg; assay type: ADME, organism-based; set-up: dose 25 mg/kg, route oral; settings: mouse, in vivo, po; how it was run: as §2
[11] = as §1; assay type: ADME, organism-based; set-up: dose 25 mg/kg, route intravenous; settings: mouse, in vivo, iv; how it was run: as §2
[12] = as §5; assay type: ADME, organism-based; settings: mouse, in vivo, 25 mg/kg
[13] = as §3; assay type: ADME, organism-based; set-up: dose 25 mg/kg, route oral; settings: mouse, in vivo, po; how it was run: as §2
[14] = molecular target: T1, Protein farnesyltransferase; test: Inhibition of [3H]FPP incorporation into His6-H-Ras-CVLS by farnesyl transferase; assay type: protein-complex assay
[15] = Area under curve was determined using 20%aqueous hydroxypropyl-beta-cyclodextrin (HPbetaCD) as vehicle. Compound was administered orally to nude mice at a dose of 25 mg/kg (Run time = 7 hr); assay type: ADME, organism-based; set-up: dose 25 mg/kg, route oral; settings: mouse, in vivo, po
How it was run: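 Nude mice received 25 mpk in 20% aqueous hydroxypropyl-β-cyclodextrin, by the route the line gives. Serum was collected over a shortened 7-h run rather than 24 h. Each time point used sera from different animals.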

Row | SMILES | IC50 [1] | IC50 [2] | Cmax [5] | Cmax [6] | bioavailability [8] | AUC [11] | half-life [12] | IC50 (NIH-3T3 (Mus musculus)) | further results
1 | O=C(O)c1cncc(C(=O)N2CCC(CC(=O)N3CCC([C@H]4c5ncc(Br)cc5CCc5cc(Cl)cc(Br)c54)CC3)CC2)c1 | > 1000 nM | 0.8 nM | – | – | – | – | – | > 500 nM | –
2 | NC(=O)N1CCC(CC(=O)N2CCC([C@H]3c4ncc(Br)cc4CCc4cc(Cl)cc(Br)c43)CC2)CC1 [LONAFARNIB] | – | – | 20 µM | 8.84 µM | 75.8% | 31800 ng·h/mL | 1.4 h | 75 nM | Cmax [9]: 16.6 µM; AUC [10]: 41400 ng·h/mL; AUC [13]: 24100 ng·h/mL
3 | NC(=O)CNC(=O)N1CCC(CC(=O)N2CCC([C@H]3c4ncc(Br)cc4CCc4cc(Cl)cc(Br)c43)CC2)CC1 | 25 nM | – | – | – | – | – | – | 330 nM | IC50 [14]: 0.9 nM
4 | O=C(CC1CCN(C(=O)Cn2cccc2)CC1)N1CCC([C@H]2c3ncc(Br)cc3CCc3cc(Cl)cc(Br)c32)CC1 | 9 nM | 4.3 nM | – | – | – | – | – | 460 nM | –
5 | NC(=O)CN1CCC(CC(=O)N2CCC([C@H]3c4ncc(Br)cc4CCc4cc(Cl)cc(Br)c43)CC2)CC1 | 6 nM | – | 30 µM | 1.94 µM | 60.2% | 20300 ng·h/mL | 4 h | 70 nM | IC50 [14]: 2.1 nM; AUC [13]: 12200 ng·h/mL
6 | O=C(O)CNC(=O)N1CCC(CC(=O)N2CCC([C@H]3c4ncc(Br)cc4CCc4cc(Cl)cc(Br)c43)CC2)CC1 | – | – | – | – | – | – | – | > 500 nM | –
7 | CN(C)C(=O)C(=O)N1CCC(CC(=O)N2CCC([C@H]3c4ncc(Br)cc4CCc4cc(Cl)cc(Br)c43)CC2)CC1 | 10 nM | – | 26.3 µM | 3.2 µM | 30% | 7530 ng·h/mL | 1.04 h | 120 nM | AUC at 7 h [15]: 2260 ng·h/mL
8 | NC(=O)c1cncc(C(=O)N2CCC(CC(=O)N3CCC([C@H]4c5ncc(Br)cc5CCc5cc(Cl)cc(Br)c54)CC3)CC2)c1 | 21 nM | 2.2 nM | – | – | – | – | – | 500 nM | –

Further lines, with some results ahead:

Row | IC50 [1] | IC50 [2] | Cmax [5] | Cmax [6] | bioavailability [8] | AUC [11] | half-life [12] | SMILES | IC50 (NIH-3T3 (Mus musculus)) | further results
9 | – | – | 30 µM | 1.3 µM | – | – | – | CS(=O)(=O)N1CCC(CC(=O)N2CCC([C@H]3c4ncc(Br)cc4CCc4cc(Cl)cc(Br)c43)CC2)CC1 | – | AUC [3]: 9520 ng·h/mL; AUC [4]: 950 ng·h/mL; bioavailability (Mus musculus): 10%; T1/2 [7]: 0.53 h
10 | – | 76.1 nM | – | – | – | – | – | O=C(CC1CCN(S(=O)(=O)c2ccccc2)CC1)N1CCC([C@H]2c3ncc(Br)cc3CCc3cc(Cl)cc(Br)c32)CC1 | – | –
11 | 9 nM | – | 30 µM | 0.49 µM | 1.7% | 5950 ng·h/mL | 1.3 h | CN(C)S(=O)(=O)N1CCC(CC(=O)N2CCC([C@H]3c4ncc(Br)cc4CCc4cc(Cl)cc(Br)c43)CC2)CC1 | 100 nM | IC50 [14]: 7.8 nM; AUC [13]: 100 ng·h/mL
12 | – | – | 30 µM | 3.6 µM | – | – | – | NS(=O)(=O)N1CCC(CC(=O)N2CCC([C@H]3c4ncc(Br)cc4CCc4cc(Cl)cc(Br)c43)CC2)CC1 | 200 nM | AUC [3]: 26100 ng·h/mL; AUC [4]: 5600 ng·h/mL; bioavailability (Mus musculus): 22%; T1/2 [7]: 1.5 h
